# Source: PubChem (Johns Hopkins Ion Channel Center)
# RGS4 act: potentiators or activators of RGS4; HEK293 M3R/inducible RGS4, carbachol calcium flux Fluo4; hits give low values; B-score at 10 µM; 0.92% of 310,000 active;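 active = B-score of the integrated calcium signal more than 4 SD below the library mean, with starting fluorescence not abnormally high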;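 also: negative B-score means reduced calcium response which marks RGS4 activation or potentiation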
#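 System: HEK293 FlpIn-TREx cells, stable M3R, doxycycline-inducible RGS4. Timing: overnight RGS4 induction, 30 min dye load 37 °C, 20 min compound RT. Also added: carbachol, ECmax concentration. Measured by: Fluo4 fluorescence kinetic imaging of calcium. Evaluation: integrated calcium ratio converted to B score.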
# RGS4 block: inhibitors of human RGS4; 0.45% of 310,000 active; P49798; HEK293 M3R/RGS4 inducible, Fluo-4 calcium flux; hits give high values; triggered by carbachol at its EC20; B-score at 10 µM;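 active = B-score, a plate-corrected calcium signal, over three deviations above library mean, with baseline fluorescence within five deviations of library mean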;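 also: RGS4 expression induced by doxycycline in cells with stable M3 receptor; B-score is computed from the integrated fluorescence ratio over baseline after carbachol; higher B-score means a larger calcium signal and so more RGS4 inhibition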
# Target sequence (P49798 whole entry, looked up): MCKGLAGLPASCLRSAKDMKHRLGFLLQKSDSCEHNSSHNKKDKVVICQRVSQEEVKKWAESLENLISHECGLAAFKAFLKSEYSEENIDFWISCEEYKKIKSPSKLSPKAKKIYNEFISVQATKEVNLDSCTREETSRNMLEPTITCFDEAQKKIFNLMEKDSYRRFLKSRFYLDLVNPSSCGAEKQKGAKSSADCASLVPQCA
# MrgX1 ag: activates human MrgX1 receptor signaling; 0.44% of 310,000 active; AID 588627; MrgX1-HEK293 cells, Fluo-4 calcium fluorescence, agonist mode; hits give high values; Q96LB2; B-score at 10 µM;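 active = calcium response B-score plate-corrected fluorescence ratio at least 3 library SD, with starting fluorescence B-score inside 5 SD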
# Target sequence (Q96LB2 whole entry, looked up): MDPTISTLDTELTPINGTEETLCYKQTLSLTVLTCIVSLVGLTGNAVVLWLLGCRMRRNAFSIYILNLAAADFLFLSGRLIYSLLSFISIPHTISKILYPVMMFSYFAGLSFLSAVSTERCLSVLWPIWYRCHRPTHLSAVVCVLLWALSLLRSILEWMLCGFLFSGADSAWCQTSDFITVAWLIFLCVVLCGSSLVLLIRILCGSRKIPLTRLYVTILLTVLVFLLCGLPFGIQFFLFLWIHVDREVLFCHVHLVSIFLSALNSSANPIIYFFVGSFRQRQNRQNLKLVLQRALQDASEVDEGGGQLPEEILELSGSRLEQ
#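 Test system: Stable human MrgX1 HEK293 cell line | Schedule: Overnight plating before 1 h dye loading | Read-out basis: Baseline-normalised fluorescence change ratio, B-scored | Detection: Kinetic calcium dye fluorescence, Fluo-4 NW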
# MrgX1 PAM: human MrgX1 positive allosteric modulation, primary screen; MrgX1-HEK293, Fluo-4 calcium flux, FDSS; hits give high values; B-score at 10 µM; 0.63% of 310,000 active;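 active = plate-corrected calcium response at least 3 library SD above typical, normal starting fluorescence, not activating the receptor alone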;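 also: compound read alongside a low EC10 to EC30 dose of BAM8-22 agonist; peak minus trough fluorescence over baseline measured at the second addition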
# MrgX1 antag: blocks BAM8-22 activation of human MrgX1 receptor. B-score at 10 µM. Q96LB2. MRGX1-HEK293 calcium flux, Fluo-4, BAM8-22 antagonism; hits give low values. 1.3% of 310,000 active;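 active = calcium-response B-score plate-corrected more than 3 library SD below zero, starting fluorescence within 5 deviations, no agonist response on first addition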;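 also: peak minus trough fluorescence over baseline after final BAM8-22 challenge near maximal dose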
# RGS4 block valid: RGS4 inhibitor validation | shares compounds with RGS4 block | HEK293 M3R/RGS4, carbachol calcium Fluo-4 fluorescence; carbachol added at its EC20; 0 = buffer wells, 100 = carbachol control | calcium response, % at 10 µM | 65% of 1,700 active;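 active = duplicate-averaged calcium response above the buffer-only control mean plus 5 SD of those controls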;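 also: integrated fluorescence ratio F max minus min over baseline F0; higher response in RGS4-induced cells means RGS4 inhibition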
# M3R Ca ctr: counter-screen for RGS4 inhibitors: effect in non-induced cells; activity (percent), % at 10 µM; shares compounds with RGS4 block; HEK293 M3R non-induced, carbachol calcium Fluo-4; submaximal (EC20) carbachol stimulus; buffer wells 0%, carbachol control wells 100%; 20% of 1,900 active; call rule not given here;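 also: RGS4 induction absent so cells express M3R without RGS4; higher means more calcium signal and flags a non-specific hit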
# RGS4 inh ctr2: second counter-screen for RGS4 inhibitors: non-induced cells without carbachol | shares compounds with RGS4 block | HEK293 M3R/RGS4 non-induced, Fluo-4 calcium, no carbachol; normalised: buffer wells 0%, carbachol wells 100% | calcium response (agonist-mode artifact), % at 10 µM | 22% of 1,900 active | AID 493001;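 active = duplicate-averaged calcium rise in uninduced cells above buffer wells' mean plus 5 SD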
# MrgX1 ag confirm: reconfirmed activator of human MrgX1 receptor signaling; shares compounds with MrgX1 ag; MrgX1-HEK293, Fluo-4 calcium fluorescence, FDSS; activation, % at 10 µM; 78% of 600 active; AID 602412;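 active = calcium signal rise, corrected for plate position, at least 3 library SD high, with starting brightness within 5 such deviations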
# MrgX1 antag conf: reconfirmed antagonist of human MrgX1 receptor signaling; MrgX1-HEK293, BAM8-22 calcium flux, Fluo-4; hits give low values; 19% of 2,300 active; remaining BAM8-22 calcium response % of control (hits give low values), % at 10 µM; shares compounds with MrgX1 antag;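 active = remaining agonist calcium response no higher than 100% minus 3 SD of agonist-only control wells, with starting fluorescence near control levels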;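 also: agonist BAM8-22 given at a near maximal EC90 to ECmax level; peak minus minimum fluorescence divided by baseline after agonist addition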
# HEK293 Ca flux: counter-screen for MrgX1 antagonists: effect in parental HEK293 cells | shares compounds with MrgX1 antag | Fluo-4 calcium fluorescence, FDSS | fluorescence ratio F(max-min)/F0 at 10 µM | 2% of 4,000 active | AID 624111;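 active = duplicate-averaged calcium fluorescence ratio at least three times the standard deviation of buffer wells, a nonspecific response in parental cells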
# HEK293 Ca counter: activity in parental HEK293 cells without MrgX1; shares compounds with MrgX1 antag; parental HEK293 calcium flux, Fluo-4 fluorescence ratio; hits give high values; fluorescence ratio F(max-min)/F0 at 10 µM; 0.4% of 4,000 active; AID 624114;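 active = calcium fluorescence ratio, averaged over duplicates, at least 3 SD of the buffer-well ratio, meaning a nonspecific response in receptor-free cells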;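 also: untransfected parental HEK293 lacking MrgX1 used as counterscreen for MrgX1 allosteric activators; fluorescence change taken during the second addition on a kinetic imager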
# HEK293 Ca cntr2: activity in parental HEK293 cells lacking MrgX1 receptor; shares compounds with MrgX1 antag; Fluo-4 calcium fluorescence (FDSS); hits give high values; fluorescence ratio F(max-min)/F0 at 10 µM; 8.7% of 4,000 active; AID 624115;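 active = calcium fluorescence ratio at least three times the spread of buffer wells, meaning a non-specific response in parental cells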
# * marks the source's active call; other numbers are inactive results; i = inactive; / = no result shown. An excerpt weighted towards active compounds, which were near 3.5% of everything screened.
SMILES,RGS4 act,RGS4 block,MrgX1 ag,MrgX1 PAM,MrgX1 antag,MrgX1 ag confirm,HEK293 Ca flux,HEK293 Ca counter,HEK293 Ca cntr2,others
O=C(N/C(=C\c1ccccc1)C(=O)N1CCOCC1)c1cccc(Br)c1,i,i,i,i,i,/,/,/,/,
COc1ccc(NC(=O)CS(=O)CC(=O)Nc2ccc(-n3cnnn3)c(C)c2)cc1 (stereo not given),i,i,i,i,i,/,/,/,/,
CC1=NN(Cc2ccccc2)C(=O)C1C(c1ccccc1)C(C#N)C#N (stereo not given),i,i,i,i,i,/,/,/,/,RGS4 block valid=i;M3R Ca ctr=i;RGS4 inh ctr2=i
Cc1cc(C)c(C(=O)NC2CCCc3c2cnn3-c2ccc(C)c(C)c2)c(=O)[nH]1 (stereo not given),i,i,i,i,i,/,/,/,/,
CC(C)(C)c1cc(N2CCOCC2)n2ncc(-c3ccccc3)c2n1,i,i,i,i,i,/,/,/,/,RGS4 block valid=i;M3R Ca ctr=i;RGS4 inh ctr2=i
CCN(CC(=O)NC(=O)NC1CCCC1)Cc1ccccc1,i,i,i,i,i,/,/,/,/,
O=C(CSCC(=O)N1CCN(c2ccccc2)CC1)Nc1nc(-c2ccc(Cl)s2)cs1,i,i,i,i,i,/,/,/,/,RGS4 block valid=i;M3R Ca ctr=i;RGS4 inh ctr2=i
COc1cc(C2C(C#N)=C(N)Oc3cc(N(C)C)ccc32)cc2c1OCO2 (stereo not given),i,i,93.6*,i,i,273.2%*,i,i,86.4*,RGS4 block valid=i;M3R Ca ctr=i;RGS4 inh ctr2=108.5%*
O=C(O)CCCN1C(=O)/C(=C\c2ccco2)SC1=S,i,i,/,/,/,/,/,/,/,
Cc1cnnn1-c1ccc(C(=O)CCl)cc1,i,10.8*,28.4*,i,i,252.4%*,i,i,47.7*,RGS4 block valid=85.5%*;M3R Ca ctr=38.5%*;RGS4 inh ctr2=19.0%*
COc1cc(/C=C2/C(=O)NN(c3cccc(Cl)c3)C2=O)cc(OC)c1O,i,i,79.3*,i,i,420.7%*,i,i,84.1*,M3R Ca ctr=i;RGS4 inh ctr2=106.5%*
CCOC(=O)[C@@H]1[C@H]2COc3ccccc3[C@H]2N2C(=O)N(c3ccc(OC)cc3)C(=O)[C@]12C,i,i,i,i,-6.32*,/,i,i,i,RGS4 block valid=i;M3R Ca ctr=i;RGS4 inh ctr2=i;MrgX1 antag conf=i
O=C(CN1C(=O)c2cccnc2Oc2ccc(Cl)cc21)NCCCc1ccccc1,i,i,i,i,i,/,/,/,/,
Cc1ccc(NS(=O)(=O)c2ccc(C(=O)N3CC(C)CC(C)C3)cc2)cc1 (stereo not given),i,i,27.8*,i,i,150.5%*,i,i,70.9*,
N=C(N)CCCOc1ccccc1-c1ccccc1,i,i,27.9*,i,i,80.8%*,i,i,i,
O=C(NCc1ccc(Cl)cc1)c1cccc(NC(=O)c2ccccc2)c1,i,i,i,i,i,/,/,/,/,
CCCCN(C)c1nc(-c2ccco2)c2c(c1C#N)CC(C)(C)OC2,i,7.17*,28.3*,i,i,84.5%*,i,i,i,RGS4 block valid=i;M3R Ca ctr=i;RGS4 inh ctr2=34.5%*
CC(=O)N1CCSc2ccc(S(=O)(=O)NCCc3cccc(C)c3)cc21,i,i,i,i,i,/,/,/,/,
Cc1ccc2nc(NC(=O)C3CC3C)sc2c1 (stereo not given),i,i,i,i,i,/,/,/,/,
O=C(CCN1CCN(c2ccccc2F)CC1)c1ccc(Br)cc1,i,18.9*,40*,i,i,i,i,i,i,RGS4 block valid=39.0%*;M3R Ca ctr=i;RGS4 inh ctr2=8.5%*
CC(C)N1CCc2c(sc(NC(=O)c3ccc(C(=O)c4ccccc4)cc3)c2C(N)=O)C1,i,i,35.5*,i,i,i,i,i,i,
O=C1c2ccccc2S(=O)(=O)c2cc(C(=O)N(c3ccccn3)c3ccccn3)ccc21,i,4.87*,41.4*,i,i,652.6%*,i,i,126*,RGS4 block valid=14.0%*;M3R Ca ctr=34.0%*;RGS4 inh ctr2=135.0%*
CC1(C(=O)NC(=S)NNC(=O)c2ccncc2)CCCCC1,i,i,86.7*,i,i,488.6%*,i,i,101*,
N#CC1(Nc2cccc(Br)c2)C(=O)Nc2ccccc21 (stereo not given),i,10.3*,53.8*,i,i,194.8%*,i,i,48.8*,RGS4 block valid=44.5%*;M3R Ca ctr=29.5%*;RGS4 inh ctr2=76.5%*
CCc1nnc(NC(=O)CSc2nnc(CCc3nc4ccccc4[nH]3)n2C)s1,i,i,i,i,i,/,/,/,/,
SMILES,RGS4 act,RGS4 block,MrgX1 ag,MrgX1 PAM,MrgX1 antag,MrgX1 ag confirm,HEK293 Ca flux,HEK293 Ca counter,HEK293 Ca cntr2,others
O=C(CCC1CCCC1)c1c(O)c2ccccc2oc1=O,i,i,87.3*,i,i,564.2%*,i,i,111*,
COc1cccc(N2CCN(c3ccc([N+](=O)[O-])cn3)CC2)c1,i,i,i,i,i,/,/,/,/,
COCCn1nnnc1C(c1ccccc1OC)N1CCN(c2ccccc2F)CC1 (stereo not given),i,i,i,i,i,/,/,/,/,
CCc1cc(=S)n2c([nH]c3ccccc32)c1C#N,i,i,42.5*,i,i,283.6%*,i,i,92.8*,
CCOC(=O)[C@@H]1[C@H]2COc3ccccc3[C@@H]2N2C(=O)N(c3cccc(C)c3)C(=O)[C@]12C,i,i,i,i,-5.8*,/,i,i,i,RGS4 block valid=i;M3R Ca ctr=i;RGS4 inh ctr2=i;MrgX1 antag conf=i
N/C(Cc1ccc(Cl)c(Cl)c1)=N\OC(=O)c1cccs1,i,i,i,i,i,/,/,/,/,
CC(C)(C)NS(=O)(=O)c1ccc(C(=O)Nc2ccc3c(c2)OCO3)cc1,i,i,i,i,i,/,/,/,/,
